Assay results: article PMC3268775 (Journal of the American Chemical Society, 2012)
Residue numbers refer to the chain shown, from its start. Numbered stars: 1 amine (or outer) side, 2 acyl side, 3 side chain; on linkers, the order of the positions; unused ones are H or OH. Square brackets hold non-standard residues; d marks the D form. Peptide text beside a SMILES is read from it. * marks the point of attachment. Isonicotinoyl(2-(4-Me-2-Py)) = Cc1ccnc(-c2cc(C(=O)*)ccn2)c1; X1 = O=C([C@H](Cc1c(F)cc(O)c(F)c1F)N[*:1])[*:2]

Assays:
[1] = [Re^I]* emission lifetime of peptide in solution; assay type: physicochemical
Procedure, shortened: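 Time-resolved [Re] emission, monitored at 610 nm. Samples held 10 μM Re-labelled test peptide, 200 μM Ru(NH3)6Cl3, 1 mM CDP and 3 mM ATP in 50 mM sodium borate, pH 8.3, 15 mM MgSO4, 5% glycerol. For the bound state, 20 μM His6-tagged E. coli α2 mutant was added. Samples were equilibrated 3 min at 23 °C and measured while flowing. Lifetimes came from weighted least-squares fits of averaged traces.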

Y731F-α2 = biological target: T1, Y731F-α2 (Escherichia coli, UniProt P00452, Y731F); assay: Flash-quench transient absorption: •F3Y radical in presence of Y731F-α2; assay type: biochemical
T1 sequence (P00452 1-761 Y731F): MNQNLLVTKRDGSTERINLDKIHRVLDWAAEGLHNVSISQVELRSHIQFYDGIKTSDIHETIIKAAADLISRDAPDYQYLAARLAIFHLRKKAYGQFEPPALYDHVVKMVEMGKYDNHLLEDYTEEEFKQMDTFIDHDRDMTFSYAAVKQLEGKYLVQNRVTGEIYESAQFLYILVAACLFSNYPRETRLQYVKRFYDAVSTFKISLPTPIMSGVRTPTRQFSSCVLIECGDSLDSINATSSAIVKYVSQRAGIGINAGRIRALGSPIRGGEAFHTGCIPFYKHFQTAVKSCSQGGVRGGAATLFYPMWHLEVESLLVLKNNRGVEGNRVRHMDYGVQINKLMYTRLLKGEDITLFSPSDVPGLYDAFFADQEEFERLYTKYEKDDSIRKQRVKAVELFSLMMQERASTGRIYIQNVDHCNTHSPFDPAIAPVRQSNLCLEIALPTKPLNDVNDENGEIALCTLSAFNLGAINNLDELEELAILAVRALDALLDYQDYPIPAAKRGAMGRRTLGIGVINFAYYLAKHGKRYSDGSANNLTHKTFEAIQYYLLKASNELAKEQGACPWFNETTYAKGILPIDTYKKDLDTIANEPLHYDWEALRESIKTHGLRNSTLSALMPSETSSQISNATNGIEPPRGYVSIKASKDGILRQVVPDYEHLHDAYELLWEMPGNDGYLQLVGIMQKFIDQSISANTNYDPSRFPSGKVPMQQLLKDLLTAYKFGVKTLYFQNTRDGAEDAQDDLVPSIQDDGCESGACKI

[2] = Flash-quench transient absorption: •F3Y radical of free peptide; assay type: physicochemical
Procedure, shortened: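 Free Re-labelled test peptide (50 μM) with 1 mM Ru(NH3)6Cl3 flash quencher, 1 mM CDP and 3 mM ATP in 50 mM borate, pH 8.3, 15 mM MgSO4, 5% glycerol. Samples were equilibrated 3 min at 23 °C and flowed through the cuvette, then excited with a 7 ns 355 nm pulse. Spectra averaged three data sets with FFT noise filtering. Kinetic traces were fitted by weighted least squares; errors are one SD.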

Y730F-α2 = biological target: T2, Y730F-α2 (Escherichia coli, UniProt P00452, Y730F); assay: Flash-quench transient absorption: •F3Y radical in presence of Y730F-α2; assay type: biochemical; conditions: for radical lifetime change / radical injection (in words): Y730F-α2; for •F3Y lifetime: monoexponential, 50 μM peptide
T2 sequence (P00452 1-761 Y730F): T1 sequence (P00452 1-761 Y731F) with Y730F, F731Y
Procedure, shortened: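 Laser flash-quench transient absorption at 23 °C in 50 mM sodium borate, pH 8.3, 15 mM MgSO4, 5% v/v glycerol. Final mix: 50 μM Re-labelled test peptide, 100 μM α2 mutant, 1 mM Ru(NH3)6Cl3, 1 mM CDP, 3 mM ATP, flowing through the cuvette. α2 was N-terminally His6-tagged E. coli protein, IPTG-induced in BL21(DE3) and Ni-NTA purified. Excitation was a 7 ns 355 nm pulse. Decays averaged 3–6 traces and were fitted by weighted least squares from 1 μs.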

CC[C@H](C)[C@H](NC(=O)[C@H](CCC(N)=O)NC(=O)CNC(=O)[C@@H](NC(=O)[C@H](CC(C)C)NC(=O)[C@H](Cc1c(F)cc(O)c(F)c1F)NC(=O)c1ccnc(-c2cc(C)ccn2)c1)C(C)C)C(=O)N[C@@H](CC(=O)O)C(=O)N[C@@H](CO)C(=O)N[C@@H](CCC(=O)O)C(=O)N[C@H](C(=O)N[C@@H](CC(=O)O)C(=O)N[C@H](C(=O)N[C@@H](CC(=O)O)C(=O)N[C@@H](CC(=O)O)C(=O)N[C@@H](CC(C)C)C(=O)N[C@@H](CO)C(=O)N[C@@H](CC(N)=O)C(=O)N[C@@H](Cc1ccccc1)C(=O)N[C@@H](CCC(N)=O)C(=O)N[C@@H](CC(C)C)C(=O)O)[C@@H](C)O)C(C)C [[Re]–F3Y–βC19] ({Isonicotinoyl(2-(4-Me-2-Py))}-[X1]LVGQIDSEVDTDDLSNFQL-OH; N-terminus and C-terminus assumed)
[Re^I]* emission decay, contribution of short component ([1]; pH 8.3, 22 ns component): 81%
[Re^I]* emission decay, contribution of long component ([1]; pH 8.3, 58 ns component): 19%
[Re^I]* emission lifetime, long component ([1]; pH 8.3, biphasic, [Re^I]* unchanged by proximal F3Y): 58 ns
[Re^I]* emission lifetime, short component ([1]; pH 8.3, biphasic, quenching by deprotonated F3Y−): 22 ns
radical lifetime change / radical injection (in words) (Y731F-α2; Y731F-α2): cannot competently inject the radical into α2
•F3Y lifetime τ410 (Y731F-α2; Y731F-α2, 410 nm, monoexponential, 50 μM peptide, 100 μM α2, pH 8.3): 14.2 ± 0.2 μs
•F3Y lifetime τ425 (Y731F-α2; Y731F-α2, 425 nm, monoexponential, 50 μM peptide, 100 μM α2, pH 8.3): 16.5 ± 0.4 μs
portion of peptide N-terminus in the "on" conformer (Y731F-α2; Y731F-α2, from amplitude of the •F3Y lifetime): 20–30%
radical lifetime change / radical injection (in words) (Y731F-α2; Y731F-α2, listed as [Re]–•F3Y–βC19): no significant change in radical lifetime
fast time component, recombination of charge-separated state ([2]; flash quench, 20 mol equiv Ru(NH3)6Cl3, λdet 425 nm): 100 ns
•F3Y lifetime τ395 ([2]; free peptide, 395 nm, monoexponential, 50 μM peptide, 1 mM Ru(NH3)6Cl3, 1 mM CDP, 3 mM ATP, 15 mM MgSO4, 5% glycerol, 50 mM borate pH 8.3, average of 3–6 data sets): 14.7 ± 0.2 μs
•F3Y lifetime τ410 ([2]; free peptide, 410 nm, monoexponential, 50 μM peptide, 1 mM Ru(NH3)6Cl3, borate pH 8.3, average of 3–6 data sets): 13.5 ± 0.2 μs
•F3Y lifetime τ425 ([2]; free peptide, 425 nm, monoexponential, 50 μM peptide, 1 mM Ru(NH3)6Cl3, borate pH 8.3, average of 3–6 data sets): 14.5 ± 0.4 μs
photochemical yield of •F3Y formation ([2]; optimized flash-quench system, 20 mol equiv Ru(NH3)6Cl3, calculated, see SI): 4.9%
radical lifetime change / radical injection (in words) (Y730F-α2): radical injection into the surface of the protein is blocked
•F3Y lifetime (Y730F-α2; Y730F-α2, 395 nm, 100 μM α2, pH 8.3): 14.4 ± 0.2 μs
•F3Y lifetime (Y730F-α2; Y730F-α2, 410 nm, 100 μM α2, pH 8.3): 13.7 ± 0.2 μs
•F3Y lifetime (Y730F-α2; Y730F-α2, 425 nm, 100 μM α2, 1 mM Ru(NH3)6Cl3, 1 mM CDP, 3 mM ATP, borate pH 8.3): 14.0 ± 0.2 μs
radical lifetime change / radical injection (in words) (Y730F-α2; listed as [Re]–•F3Y–βC19): no significant change in radical lifetime
